In ChEMBL document CHEMBL4425095, “Novel Cephalosporins Selectively Active on Nonreplicating Mycobacterium tuberculosis” (J Med Chem, 2016):
≈ marks a conversion by molar mass, not a printed value.

Columns and labels:
Format in all cases: functional
[1] = system: Mycobacterium tuberculosis; experiment: Antimycobacterial activity against non-replicating Mycobacterium tuberculosis mc2 6220 harboring panCD/lysA deletion mutant incubated for 7 days measured at OD580 = 0.1 by two-fold serial dilution method
In short: (§1)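 M. tuberculosis mc26220 washed twice in PBS-tyloxapol and resuspended in Sauton's-based nonreplicating medium (pH 5.0, butyrate 0.05%, BSA, tyloxapol, lysine, pantothenate, 0.5 mM NaNO2). Incubated at 1% O2, 5% CO2 with 2-fold serially diluted compound from DMSO. After 3 days, diluted 5-fold in fresh replicating medium for outgrowth at 20% O2. Reported as MIC90.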

[2] = system: Mycobacterium tuberculosis; experiment: Antimycobacterial activity against replicating Mycobacterium tuberculosis mc2 6220 harboring panCD/lysA deletion mutant by two-fold serial dilution method
In short: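 M. tuberculosis mc26220 in replicating medium supplemented with glycerol (final 0.5%), OADC, casamino acids 0.05%, lysine 240 μg/mL and pantothenate 24 μg/mL. Exposed to 2-fold serially diluted compound from DMSO. OD580 read after 7 days at 20% O2, 5% CO2. Reported as MIC90.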

[3] = system: Mycobacterium tuberculosis; experiment: Antimycobacterial activity against non-replicating Mycobacterium tuberculosis mc2 6220 harboring panCD/lysA deletion mutant incubated for 7 days measured at OD580 = 0.01 by two-fold serial dilution method; in short: as §1

Compound | MIC90 [1] [µg/mL] | MIC90 [2] [µg/mL] | MIC90 [3] [µg/mL]
COC(=O)C1=C(C)CS[C@@H]2[C@H](NC(=O)[C@H](N)c3ccccc3)C(=O)N12 | 61.78 (≈ 171 µM) | >100 | 
CC1=C(c2nc(C)no2)N2C(=O)[C@@H](NC(=O)Cc3ccccc3)[C@H]2SC1 | 1.61 (≈ 4.35 µM) | >100 | 
COC(=O)C1=C(C)CS[C@@H]2[C@H](NC(=O)COc3ccc(Cl)cc3)C(=O)N12 | 1.25 (≈ 3.15 µM) | >100 | 0.95 (≈ 2.39 µM)
CC1=C(c2nc(C)no2)N2C(=O)[C@@H](NC(=O)Cc3ccc(C)cc3)[C@H]2SC1 | 1.75 (≈ 4.55 µM) | >100 | 
CC1=C(C(=O)O)N2C(=O)[C@@H](NC(=O)CCc3ccc(Br)cc3)[C@H]2SC1 | >42.53 | 96.13 (≈ 226 µM) | >42.53
CCCCOC(=O)C1=C(C)CS[C@@H]2[C@H](NC(=O)CCc3ccc(OC)cc3)C(=O)N12 | 0.26 (≈ 0.601 µM) | >100 | 0.24 (≈ 0.555 µM)
CCCCOC(=O)C1C(C)=CS[C@@H]2[C@H](NC(=O)COc3ccccc3)C(=O)N12 (some centres undefined) | 1.28 (≈ 3.16 µM) | >100 | 0.79 (≈ 1.95 µM)
CC1=C(C(=O)O)N2C(=O)[C@@H](NC(=O)Cc3ccc(Cl)cc3)[C@H]2SC1 | >36.68 | 81.38 (≈ 222 µM) | >36.68
CCOC(=O)C1=C(C)CS[C@@H]2[C@H](NC(=O)COc3ccccc3)C(=O)N12 | 1.71 (≈ 4.54 µM) | 57.85 (≈ 154 µM) | 0.66 (≈ 1.75 µM)
CNC(=O)C1=C(C)CS[C@@H]2[C@H](NC(=O)COc3ccccc3)C(=O)N12 | >36.14 | >100 | >36.14
COc1ccc(CC(=O)N[C@@H]2C(=O)N3C(c4nc(C)no4)=C(C)CS[C@H]23)cc1 | 3.25 (≈ 8.12 µM) | >100 | 
CCOC(=O)C1=C(C)CS[C@@H]2[C@H](NC(=O)COc3ccc(Cl)cc3)C(=O)N12 | 2.38 (≈ 5.79 µM) | >100 | 1.07 (≈ 2.6 µM)
CCCc1noc(C2=C(C)CS[C@@H]3[C@H](NC(=O)CCc4ccc(C)cc4)C(=O)N23)n1 | 2.32 (≈ 5.44 µM) | >100 | 0.98 (≈ 2.3 µM)
CC1=C(c2nc(C)no2)N2C(=O)[C@@H](NC(=O)Cc3ccc(Cl)cc3)[C@H]2SC1 | 1.13 (≈ 2.79 µM) | >100 | 
CC1=C(C(=O)O/N=C(\C)N)N2C(=O)[C@@H](NC(=O)COc3ccccc3)[C@H]2SC1 | 8.12 (≈ 20.1 µM) | >100 | 5.6 (≈ 13.8 µM)
CCCCOC(=O)C1=C(C)CS[C@@H]2[C@H](NC(=O)COc3ccc(Cl)cc3)C(=O)N12 | 1.01 (≈ 2.3 µM) | >100 | 0.43 (≈ 0.98 µM)
CC1=C(c2nc(C)no2)N2C(=O)[C@@H](NC(=O)Cc3ccc(Cl)c(Cl)c3)[C@H]2SC1 | 0.28 (≈ 0.637 µM) | >100 | 
COC(=O)C1=C(C)CS[C@@H]2[C@H](NC(=O)COc3ccccc3)C(=O)N12 | 2.93 (≈ 8.08 µM) | >100 | 2.07 (≈ 5.71 µM)
CCCOC(=O)C1=C(C)CS[C@@H]2[C@H](NC(=O)COc3ccc(OC)cc3)C(=O)N12 | 0.81 (≈ 1.93 µM) | >100 | 0.39 (≈ 0.927 µM)
CC1=C(c2nc(C)no2)N2C(=O)[C@@H](NC(=O)OC(C)(C)C)[C@H]2SC1 | 9.16 (≈ 26 µM) | >100 | 5.3 (≈ 15 µM)
COC(=O)C1=C(C)CS[C@@H]2[C@H](NC(=O)[C@H](NC(=O)OC(C)(C)C)c3ccccc3)C(=O)N12 | 18.07 (≈ 39.2 µM) | >100 | 16.51 (≈ 35.8 µM)
CCCc1noc(C2=C(C)CS[C@@H]3[C@H](NC(=O)Cc4ccccc4)C(=O)N23)n1 | 1.04 (≈ 2.61 µM) | >100 | 

Compound | MIC90 [1] [µg/mL] | MIC90 [2] [µg/mL] | MIC90 [3] [µg/mL]
COc1ccc(CCC(=O)N[C@@H]2C(=O)N3C(c4nc(C)no4)=C(C)CS[C@H]23)cc1 | 1.68 (≈ 4.05 µM) | >100 | 1.13 (≈ 2.73 µM)
COc1ccc(CCC(=O)N[C@@H]2C(=O)N3C(C(=O)OCc4ccccc4)=C(C)CS[C@H]23)cc1 | 0.42 (≈ 0.9 µM) | >100 | 0.39 (≈ 0.836 µM)
CC(=O)OCC1=C(C(=O)O)N2C(=O)[C@@H](NC(=O)Cc3cccs3)[C@H]2SC1 [CEPHALOTHIN] | >100 | >100 | 95.53 (≈ 241 µM)
C#CCOC(=O)C1=C(C)CS[C@@H]2[C@H](NC(=O)COc3ccc(Cl)cc3)C(=O)N12 | 3.95 (≈ 9.39 µM) | >100 | 1.53 (≈ 3.64 µM)
CCCN(O)C(=O)C1=C(C)CS[C@@H]2[C@H](NC(=O)COc3ccccc3)C(=O)N12 | >40.55 | >100 | >40.55
CCCCOc1ccc(CCC(=O)N[C@@H]2C(=O)N3C(c4nc(CCC)no4)=C(C)CS[C@H]23)cc1 | 0.76 (≈ 1.57 µM) | >100 | 0.47 (≈ 0.97 µM)
COC(=O)C1=C(C)CS[C@@H]2[C@H](NC(=O)COc3ccc(OC)cc3)C(=O)N12 | 4.28 (≈ 10.9 µM) | >100 | 2.01 (≈ 5.12 µM)
C#CCNC(=O)C1=C(C)CS[C@@H]2[C@H](NC(=O)COc3ccccc3)C(=O)N12 | >38.54 | >100 | >38.54
COc1ccc(OCC(=O)N[C@@H]2C(=O)N3C(C(=O)OCc4ccccc4)=C(C)CS[C@H]23)cc1 | 2.53 (≈ 5.4 µM) | >100 | 1.54 (≈ 3.29 µM)
CCCc1noc(C2=C(C)CS[C@@H]3[C@H](NC(=O)CCc4ccc(F)cc4)C(=O)N23)n1 | 0.91 (≈ 2.11 µM) | >100 | 0.48 (≈ 1.11 µM)
CCCOC(=O)C1C(C)=CS[C@@H]2[C@H](NC(=O)CCc3ccc(OC)cc3)C(=O)N12 (some centres undefined) | <0.23 | 49.5 (≈ 118 µM) | 0.21 (≈ 0.502 µM)
CCOC(=O)C1=C(C)CS[C@@H]2[C@H](NC(=O)COc3ccc(OC)cc3)C(=O)N12 | 0.89 (≈ 2.19 µM) | 47.1 (≈ 116 µM) | 0.53 (≈ 1.3 µM)
CCOC(=O)C1=C(C)CS[C@@H]2[C@H](NC(=O)CCc3ccccc3)C(=O)N12 | 1.15 (≈ 3.07 µM) | >100 | 0.47 (≈ 1.26 µM)
CC1=C(C(=O)O)N2C(=O)[C@@H](NC(=O)COc3ccccc3)[C@H]2SC1 | >34.84 | >100 | >34.84
CCCOC(=O)C1=C(C)CS[C@@H]2[C@H](NC(=O)[C@H](N)c3ccccc3)C(=O)N12 | 15.46 (≈ 39.7 µM) | >100 | 
CCCc1noc(C2=C(C)CS[C@@H]3[C@H](NC(=O)Cc4ccc(C)cc4)C(=O)N23)n1 | 0.64 (≈ 1.55 µM) | >100 | 
CC1=C(c2nc(C)no2)N2C(=O)[C@@H](NC(=O)OCC(C)(C)C)[C@H]2SC1 | 1.03 (≈ 2.81 µM) | >100 | 
CC1=C(c2nc(C)no2)N2C(=O)[C@@H](NC(=O)[C@H](N)c3ccccc3)[C@H]2SC1 | 44.05 (≈ 114 µM) | >100 | 
CCCc1noc(C2=C(C)CS[C@@H]3[C@H](NC(=O)Cc4ccc(OC)cc4)C(=O)N23)n1 | 0.77 (≈ 1.8 µM) | >100 | 
CCCc1noc(C2=C(C)CS[C@@H]3[C@H](NC(=O)CCc4ccc(Cl)cc4)C(=O)N23)n1 |  | >100 | 
CCSC(=O)N[C@@H]1C(=O)N2C(c3nc(C)no3)=C(C)CS[C@H]12 | 1.84 (≈ 5.4 µM) | >100 | 
